ChEMBL document CHEMBL4680077, “Differentiation of skeletal osteogenic progenitor cells to osteoblasts with 3,4-diarylbenzopyran based amide derivatives: Novel osteogenic agents” (Eur J Med Chem, 2016)
Activity calls are given as the source filed them. The calls are words filed in the database; no cut-off is given here.

Key:
Calvarial osteoblast [1] = test: Induction of osteoblast differentiation in mouse calvarial osteoblast assessed as increase in RUNX-2 mRNA expression at 1 pM incubated for 24 hrs by qPCR analysis; format: functional, cell-based
Method in brief: (§1)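 Calvarial osteoblasts were treated at 1 pM for 24 and 48 h. Total RNA was extracted with TRIzol, and cDNA was made from 2 µg RNA. qPCR ran 40 cycles for BMP-2, RUNX-2, OCN and collagen type 1, with normalization to GAPDH. Mean ± SEM of three independent experiments.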

Calvarial osteoblast [2] = test: Induction of osteoblast differentiation in mouse calvarial osteoblast assessed as increase in collagen type 1 mRNA expression at 1 pM incubated for 24 and 48 hrs by qPCR analysis; format: functional, cell-based; method in brief: as §1
Mus musculus [3] = test: In vivo osteogenic activity in ovariectomized BALB/c mouse assessed as increase in femur bone volume density at 1 to 10 mg/kg, po via gavage administered for 1 month by microCT imaging analysis; format: functional, organism-based; details: dose 1-10 mg/kg, time 1.0 months
Method in brief: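 Ovariectomized female balb/c mice, 8 weeks old, 10 per group, received 1.0 or 10.0 mg kg-1 once daily by oral gavage (gum acacia vehicle) for 4 weeks, alongside sham and Ovx vehicle groups. Femurs were scanned by microCT. BV/TV, Tb.N and Tb.Sp were derived by the mean intercept length method. Mean ± SE.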

Mus musculus [4] = test: In vivo osteogenic activity in ovariectomized BALB/c mouse assessed as increase in force required to break bone at 1 to 10 mg/kg, po via gavage administered for 1 month by TKC Muromachi bone strength testing method; format: functional, organism-based; details: dose 1-10 mg/kg, time 1.0 months
Method in brief: (§2)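 Ovariectomized balb/c mice were gavaged with 1 or 10 mg kg-1 daily for one month. Bones were then tested on a bone strength tester for energy, stiffness and force to break. Mean ± SEM compared with the Ovx vehicle group.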

Mus musculus [5] = test: In vivo osteogenic activity in ovariectomized BALB/c mouse assessed as increase in bone stiffness at 1 to 10 mg/kg, po via gavage administered for 1 month by TKC Muromachi bone strength testing method; format: functional, organism-based; details: dose 1-10 mg/kg, time 1.0 months; method in brief: as §2
[6] = Initial concentration in Sprague-Dawley rat at 1 mg/kg, iv measured upto 24 hrs by LC-MS/MS analysis; format: ADME, organism-based; details: in vivo
[7] = Oral bioavailability in Sprague-Dawley rat at 1 mg/kg measured upto 24 hrs by LC-MS/MS analysis; format: ADME, organism-based; details: in vivo
Method in brief: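 Oral (1 mg kg-1, 0.25% CMC) and i.v. (1 mg kg-1 bolus) groups of female SD rats, n = 4 each, sampled to 24 h and assayed by plasma LC-MS/MS. AUC0-∞ = AUC0-t + Clast/kel. %F = (AUC oral × dose i.v.)/(AUC i.v. × dose oral) × 100.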

[8] = Acute toxicity in Swiss albino mouse assessed as body weight at 5 mg/kg, po observed on day 1 (reference value: 20.38 +/- 0.24 g); format: organism-based; details: in vivo, 24 h, time 1 day
[9] = Acute toxicity in Swiss albino mouse assessed as body weight at 5 mg/kg, po measured on day 7 (reference value: 22.75 +/- 0.38 g); format: organism-based; details: in vivo, 168 h, time 7 day
[10] = Acute toxicity in Swiss albino mouse assessed as haemoglobin level at 50 mg/kg, po measured after 7 days (reference value: 10.86 +/- 0.87 g/dL); format: organism-based; details: in vivo, 168 h, time 7 day
[11] = Acute toxicity in Swiss albino mouse assessed as ALKP level at 50 mg/kg, po measured after 7 days (reference value: 379.25 +/- 27.08 U/L); format: organism-based; details: in vivo, 168 h, time 7 day
[12] = Acute toxicity in Swiss albino mouse assessed as ALKP level at 1000 mg/kg, po measured after 7 days (reference value: 379.25 +/- 27.08 U/L); format: organism-based; details: in vivo, 168 h, time 7 day
[13] = Acute toxicity in Swiss albino mouse assessed as SGOT level at 1000 mg/kg, po measured after 7 days (reference value: 31.99 +/- 3.37 U/L); format: organism-based; details: in vivo, 168 h, time 7 day
[14] = Acute toxicity in Swiss albino mouse assessed as SGPT level at 50 mg/kg, po measured after 7 days (reference value: 14.04 +/- 1.45 U/L); format: organism-based; details: in vivo, 168 h, time 7 day
[15] = Acute toxicity in Swiss albino mouse assessed as cholesterol level at 300 mg/kg, po measured after 7 days (reference value: 265.76 +/- 24.78 mg/dL); format: organism-based; details: in vivo, 168 h, time 7 day
[16] = Acute toxicity in Swiss albino mouse assessed as serum protein level at 50 mg/kg, po measured after 7 days (reference value: 0.66 +/- 0.01 mg/ml); format: organism-based; details: in vivo, 168 h, time 7 day
[17] = Acute toxicity in Swiss albino mouse assessed as tissue protein level at 50 mg/kg, po measured after 7 days (reference value: 0.029 +/- 0.004 mg/ml); format: organism-based; details: in vivo, 168 h, time 7 day
[18] = Acute toxicity in Swiss albino mouse assessed as reduced GSH level at 50 mg/kg, po measured after 7 days (reference value: 18.20 +/- 1.56 ug/mg of protein); format: organism-based; details: in vivo, 168 h, time 7 day
[19] = Acute toxicity in Swiss albino mouse assessed as malondialdehyde level at 50 mg/kg, po measured after 7 days (reference value: 0.14 +/- 0.01 nM/mg); format: organism-based; details: in vivo, 168 h, time 7 day
[20] = Acute toxicity in Swiss albino mouse assessed as eosinophil count at 50 mg/kg, po measured after 7 days (reference value: 6.34 +/- 1.04 %); format: organism-based; details: in vivo, 168 h, time 7 day
[21] = Acute toxicity in Swiss albino mouse assessed as absolute kidney weight at 50 mg/kg, po measured after 7 days (reference value: 0.29 +/- 0.02 g); format: organism-based; details: in vivo, 168 h, time 7 day
[22] = Acute toxicity in Swiss albino mouse assessed as absolute uterus weight at 5 mg/kg, po measured after 7 days (reference value: 0.27+/- 0.07 g); format: organism-based; details: in vivo, 168 h, time 7 day
[23] = Acute toxicity in Swiss albino mouse assessed as absolute uterus weight at 300 mg/kg, po measured after 7 days (reference value: 0.27+/- 0.07 g); format: organism-based; details: in vivo, 168 h, time 7 day
[24] = Acute toxicity in Swiss albino mouse assessed as absolute testes weight at 300 mg/kg, po measured after 7 days (reference value: 0.15+/- 0.01 g); format: organism-based; details: in vivo, 168 h, time 7 day
[25] = Acute toxicity in Swiss albino mouse assessed as relative liver weight at 1000 mg/kg, po measured after 7 days (reference value: 6.81 +/- 2.14 %); format: organism-based; details: in vivo, 168 h, time 7 day
[26] = Acute toxicity in Swiss albino mouse assessed as relative kidney weight at 300 mg/kg, po measured after 7 days (reference value: 1.25 +/- 0.08 %); format: organism-based; details: in vivo, 168 h, time 7 day
[27] = Acute toxicity in Swiss albino mouse assessed as relative kidney weight at 1000 mg/kg, po measured after 7 days (reference value: 1.25 +/- 0.08 %); format: organism-based; details: in vivo, 168 h, time 7 day
[28] = Acute toxicity in Swiss albino mouse assessed as relative uterus weight at 5 mg/kg, po measured after 7 days (reference value: 1.63 +/- 0.71 %); format: organism-based; details: in vivo, 168 h, time 7 day
[29] = Acute toxicity in Swiss albino mouse assessed as relative ovary weight at 50 mg/kg, po measured after 7 days (reference value: 0.07 +/- 0.02 %); format: organism-based; details: in vivo, 168 h, time 7 day
[30] = Acute toxicity in Swiss albino mouse assessed as relative ovary weight at 1000 mg/kg, po measured after 7 days (reference value: 0.07 +/- 0.02 %); format: organism-based; details: in vivo, 168 h, time 7 day
[31] = Acute toxicity in Swiss albino mouse assessed as relative testes weight at 5 mg/kg, po measured after 7 days (reference value: 0.62 +/- 0.03 %); format: organism-based; details: in vivo, 168 h, time 7 day

In the case of `CCCCN(C)C(=O)CCCCOc1ccc([C@H]2c3ccc(OC)cc3OC(C)(C)[C@@H]2c2ccccc2)cc1`, the Activity (Calvarial osteoblast [1]) is reported as “Active”, the Activity (Calvarial osteoblast [2]) is reported as “Active” and the Activity (Mus musculus [3]) is reported as “Active”. The Activity (Mus musculus [4]) was “Active”, the Activity (Mus musculus [5]) was “Active” and the C0 at 24 h [6] was 610 ng/mL. The bioavailability [7] was 13.2%, the Activity [8] was 20.65 g and the Activity [9] was 24.25 g. For the same compound, the Activity [10] was 13.14 g/dL, the Activity [11] was 306.33 U/L and the Activity [12] was 378.12 U/L. It also gave an Activity [13] of 38.6 U/L, an Activity [14] of 17.18 U/L and an Activity [15] of 257.26 mg/dL. For the same compound, the Activity [16] was 0.74 mg/mL, the Activity [17] was 0.036 mg/mL and the Activity [18] was 15 µg/mg. The Activity [19] was 0.14 nM/mg, the Activity [20] was 6.99% and the Activity [21] was 0.26 g. For the same compound, the Activity [22] was 0.3 g, the Activity [23] was 0.33 g and the Activity [24] was 0.14 g. It also gave an Activity [25] of 5.28%, an Activity [26] of 1.14% and an Activity [27] of 1.44%. The Activity [28] was 1.77%, the Activity [29] was 0.33% and the Activity [30] was 0.05%. For the same compound, the Activity [31] was 0.6%.
